Experimental data taken from PubChem BioAssay AID602300 (The Scripps Research Institute Molecular Screening Center, 2012).
The source made the active and inactive calls.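 How the source made its calls: active means inhibition of at least 50%; inactive means inhibition below 50%.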

Target: Diacylglycerol lipase-beta (Mus musculus) (UniProt Q91WC9)
Assay: mouse DAGLb inhibitors by competitive ABPP, late-stage follow-up, biochemical, gel-based fluorescence, overexpressed mouse, set 3 (AID 602300)
Details: HEK293T membrane mDAGLb, at 1 µM, hits give high values
Summary of the method: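 assay system = mouse DAGLb overexpressed in transiently transfected HEK293T cell membrane proteome | medium = Dulbecco's PBS (DPBS) | schedule = 30 min compound preincubation, then 30 min probe labelling, 37 °C | measured by = in-gel fluorescence, band IOD | read-out basis = percent inhibition of DAGLb band versus DMSO and blank-gel references | controls = DMSO high, blank gel low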

Diacylglycerol lipase-beta (Mus musculus), sequence (Q91WC9 whole entry, looked up): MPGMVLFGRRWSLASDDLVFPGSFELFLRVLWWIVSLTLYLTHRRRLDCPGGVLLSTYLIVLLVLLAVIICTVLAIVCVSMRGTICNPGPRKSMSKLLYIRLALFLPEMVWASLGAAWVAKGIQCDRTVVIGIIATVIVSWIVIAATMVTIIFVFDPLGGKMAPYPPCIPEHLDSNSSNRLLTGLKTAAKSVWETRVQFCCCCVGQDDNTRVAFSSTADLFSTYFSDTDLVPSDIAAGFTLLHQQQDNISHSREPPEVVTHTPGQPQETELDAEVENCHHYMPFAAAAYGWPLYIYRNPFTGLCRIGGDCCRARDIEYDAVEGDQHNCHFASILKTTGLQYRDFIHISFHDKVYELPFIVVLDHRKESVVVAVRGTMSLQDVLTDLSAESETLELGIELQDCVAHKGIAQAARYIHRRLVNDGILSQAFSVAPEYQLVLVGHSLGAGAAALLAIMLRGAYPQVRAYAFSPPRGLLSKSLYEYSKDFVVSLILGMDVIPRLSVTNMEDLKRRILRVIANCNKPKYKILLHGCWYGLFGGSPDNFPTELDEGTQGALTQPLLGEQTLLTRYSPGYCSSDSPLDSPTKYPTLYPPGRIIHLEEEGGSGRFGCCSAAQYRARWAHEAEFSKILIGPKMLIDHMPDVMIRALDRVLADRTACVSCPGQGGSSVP

Row | Compound | inhibition
1 | O=C(c1ccc(-c2ccc(-c3cn(C(=O)N4CCCCC4c4ccccc4)nn3)cc2)cc1)N1CCCCC1 (configuration not stated) | 0% (inactive)
2 | O=C(N1CCCCC1c1ccccc1)n1cc(-c2ccc(-c3ccccc3CO)cc2)nn1 (configuration not stated) | 0% (inactive)
3 | O=C(N1CCCCC1c1ccccc1)n1cc(-c2ccc(-c3ccc(CO)cc3)cc2)nn1 (configuration not stated) | 0% (inactive)
4 | O=C(c1cccc(-c2ccc(-c3cn(C(=O)N4CCCCC4c4ccccc4)nn3)cc2)c1)N1CCCCC1 (configuration not stated) | 0% (inactive)
5 | NC(=O)c1ccc(-c2ccc(-c3cn(C(=O)N4CCCCC4c4ccccc4)nn3)cc2)cc1 (configuration not stated) | 0% (inactive)
6 | O=C(c1ccc(-c2ccc(-c3cn(C(=O)N4CCCCC4Cc4ccccc4)nn3)cc2)cc1)N1CCCCC1 (configuration not stated) | 39% (inactive)

Second part, the compound after the results:

Row | inhibition | Compound
7 | 50% | O=C(O)c1cccc(-c2ccc(-c3cn(C(=O)N4CCCCC4Cc4ccccc4)nn3)cc2)c1 (configuration not stated)
8 | 0% (inactive) | O=C(N1CCCCC1c1ccccc1)n1cc(-c2ccc(-c3cccc(CO)c3)cc2)nn1 (configuration not stated)
9 | 6% (inactive) | O=C(O)c1cccc(-c2ccc(-c3cn(C(=O)N4CCCCC4c4ccccc4)nn3)cc2)c1 (configuration not stated)
10 | 4% (inactive) | O=C(O)c1cccc(-c2ccc(-c3cn(C(=O)N4CCCCC4CCc4ccccc4)nn3)cc2)c1 (configuration not stated)
11 | 84% | O=C(N1CCCCC1Cc1ccccc1)n1cc(-c2ccc(-c3cccc(CO)c3)cc2)nn1 (configuration not stated)
12 | 1% (inactive) | O=C(O)c1ccc(-c2ccc(-c3cn(C(=O)N4CCCCC4CCc4ccccc4)nn3)cc2)cc1 (configuration not stated)
